# Data taken from ChEMBL document CHEMBL2163234, “Design and characterization of optimized adenosine A₂A/A₁ receptor antagonists for the treatment of Parkinson's disease” (J Med Chem, 2012).
# Calls of active or inactive are those of the source. The calls are words filed in the database; no cut-off is given here.
# What was measured:
# Adenosine receptor A2a = Adenosine receptor A2a (Homo sapiens, UniProt P29274); test: Antagonist activity at human Adenosine receptor A2a assessed as inhibition of cAMP production; format: functional
# Adenosine receptor A1 = target: T1, Adenosine receptor A1 (Homo sapiens, UniProt P30542); test: Antagonist activity at human Adenosine receptor A1 assessed as inhibition of cAMP production; format: functional
# T1 sequence (P30542 whole entry): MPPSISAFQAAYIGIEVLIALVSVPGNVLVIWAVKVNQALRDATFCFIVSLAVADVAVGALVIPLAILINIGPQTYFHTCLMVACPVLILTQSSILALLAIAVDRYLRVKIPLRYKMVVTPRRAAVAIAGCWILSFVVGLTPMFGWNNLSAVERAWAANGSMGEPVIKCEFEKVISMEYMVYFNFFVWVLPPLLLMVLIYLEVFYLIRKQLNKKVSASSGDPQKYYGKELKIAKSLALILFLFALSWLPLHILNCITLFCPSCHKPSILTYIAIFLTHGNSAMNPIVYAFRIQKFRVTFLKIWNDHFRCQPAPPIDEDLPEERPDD
# Mus musculus [1] = test: Reversal of haloperidol-induced catalepsy in po dosed BALB/c mouse measured 1 hr post dose; format: functional; details: for minimal effective dose: read-out: MED
# Procedure, shortened: (§1)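 Fasted male Balb/c mice receive haloperidol 1 mg/kg sc in 0.3% tartaric acid/saline, then drug po in 0.5% methylcellulose 30 min later (0.1–10.0 mg/kg, or 10 mg/kg as % reversal). At 1 h post-dose, forepaws are placed on a bar 3.5 cm high and time in cataleptic position is recorded (max 60 s). Blinded; n = 8–12; mean ± SEM; Dunnett test.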
# Rattus norvegicus [2] = test: Reversal of haloperidol-induced catalepsy in Sprague-Dawley rat at 10 mg/kg, po dosed 60 mins before haloperidol challenge and measured 1 to 4 hrs post dose; format: functional, organism-based; set-up: dose 10 mg/kg
# [3] = Volume of distribution at steady state in BALB/c mouse at 2 mg/kg, iv administered as single dose; format: ADME, organism-based; set-up: dose 2 mg/kg, route intravenous; details: in vivo, read-out: Vdss
# Procedure, shortened: (§2)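 Fasted animals (male Sprague-Dawley rats, male Balb/c mice, male and female cynomolgus monkeys) received a single iv dose or oral 10 mg/kg in 0.5% methylcellulose. Blood came from 3–4 animals per time point by orbital sinus (rats) or cardiac puncture (mice), or serially by venipuncture (monkeys). Plasma was acetonitrile-precipitated and analysed by LC-MS/MS (LOQ 0.7–2 ng/mL), with noncompartmental analysis.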
# [4] = Volume of distribution at steady state in cynomolgus monkey at 1 mg/kg, iv administered as single dose; format: ADME, organism-based, Macaca fascicularis; set-up: dose 1 mg/kg, route intravenous; details: in vivo, read-out: Vdss; procedure, shortened: as §2
# [5] = Volume of distribution at steady state in Sprague-Dawley rat at 2 mg/kg, iv administered as single dose; format: ADME, organism-based; set-up: dose 2 mg/kg, route intravenous; details: in vivo, read-out: Vdss; procedure, shortened: as §2
# [6] = Clearance in Sprague-Dawley rat at 2 mg/kg, iv and 10 mg/kg, po administered as single dose; format: ADME, organism-based; details: in vivo; procedure, shortened: as §2
# [7] = Clearance in cynomolgus monkey at 1 mg/kg, iv and 10 mg/kg, po administered as single dose; format: ADME, organism-based, Macaca fascicularis; details: in vivo; procedure, shortened: as §2
# [8] = Clearance in BALB/c mouse at 2 mg/kg, iv and 10 mg/kg, po administered as single dose; format: ADME, organism-based; details: in vivo; procedure, shortened: as §2
# Mus musculus [9] = test: Reversal of haloperidol-induced catalepsy in BALB/c mouse at 10 mg/kg, po measured 1 hr post dose; format: functional; procedure, shortened: as §1
# [10] = Volume of distribution at steady state in cynomolgus monkey at 2 mg/kg, iv administered as single dose; format: ADME, organism-based, Macaca fascicularis; set-up: dose 2 mg/kg, route intravenous; details: in vivo, read-out: Vdss; procedure, shortened: as §2
# [11] = Oral bioavailability in Sprague-Dawley rat at 10 mg/kg administered as single dose; format: ADME, organism-based; details: in vivo; procedure, shortened: as §2
# Rattus norvegicus [12] = test: Reversal of haloperidol-induced catalepsy in Sprague-Dawley rat assessed as time duration of anticataleptic activity at 1 mg/kg, po dosed 60 mins before haloperidol challenge and measured post dose
# Mus musculus [13] = test: Antiparkinsonian activity in CF-1 mouse assessed as reversal of reserpine-induced akinesia administered orally 18 hrs before reserpine challenge and measured 60 mins post dose by spontaneous locomotor activity assay; details: CF-1, po, read-out: MED
# [14] = Terminal half life in cynomolgus monkey at 10 mg/kg, po administered as single dose; format: ADME, organism-based, Macaca fascicularis; set-up: dose 10 mg/kg, route oral; details: in vivo, read-out: beta t1/2 (converted); procedure, shortened: as §2
# [15] = Terminal half life in Sprague-Dawley rat at 10 mg/kg, po administered as single dose; format: ADME, organism-based; set-up: dose 10 mg/kg, route oral; details: in vivo, read-out: beta t1/2 (converted); procedure, shortened: as §2
# [16] = Cmax in Sprague-Dawley rat plasma at 10 mg/kg, po administered as single dose; format: ADME, organism-based; set-up: dose 10 mg/kg, route oral; procedure, shortened: as §2
# [17] = Cmax in cynomolgus monkey plasma at 10 mg/kg, po administered as single dose; format: ADME, organism-based, Macaca fascicularis; set-up: dose 10 mg/kg, route oral; procedure, shortened: as §2
# Rattus norvegicus [18] = test: Reversal of haloperidol-induced catalepsy in po dosed Sprague-Dawley rat dosed 60 mins before haloperidol challenge and measured 1 hr post dose; format: functional; details: for minimal effective dose: read-out: MED
# Rattus norvegicus [19] = test: Antiparkinsonian activity in Wistar rat assessed as reversal of reserpine-induced akinesia administered orally 18 hrs before reserpine challenge and measured 60 mins post dose by spontaneous locomotor activity assay; details: for minimal effective dose: po, read-out: MED
# [20] = Cmax in Sprague-Dawley rat brain at 2 mg/kg, iv and 10 mg/kg, po administered as single dose; format: ADME, organism-based
# Procedure, shortened: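 Tissue distribution: fasted male Sprague-Dawley rats get 10 mg/kg po in 0.5% methylcellulose. Four rats per time point are euthanized, and brain is weighed, homogenized in methanol, evaporated and reconstituted. Blood and plasma are acetonitrile-treated. Drug levels are measured by LC-MS/MS.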
# [21] = Oral bioavailability in BALB/c mouse at 10 mg/kg administered as single dose; format: ADME, organism-based; details: in vivo; procedure, shortened: as §2
# [22] = Cmax in BALB/c mouse plasma at 10 mg/kg, po administered as single dose; format: ADME, organism-based; set-up: dose 10 mg/kg, route oral; procedure, shortened: as §2
# [23] = Clearance in cynomolgus monkey at 2 mg/kg, iv and 10 mg/kg, po administered as single dose; format: ADME, organism-based, Macaca fascicularis; details: in vivo; procedure, shortened: as §2
# Rattus norvegicus [24] = test: Antiparkinsonian activity in Sprague-Dawley rat 6-OHDA lesion model assessed as potentiation of 10 mg/kg, po L-DOPA-induced increase in number of contralateral rotations dosed orally 6 weeks post OHDA-challenge; format: functional; details: 1008 h, read-out: MED
# Procedure, shortened: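 Rats lesioned unilaterally in the medial forebrain bundle with 6-OHDA 12 μg were selected by apomorphine rotation (≥125 turns/h). Each rat serves as its own control, with randomized session days. Drug 0.1–10.0 mg/kg po (20% HPβCD) is given and followed 60 min later by L-DOPA 10 mg/kg po plus carbidopa, with rotations recorded over 120 min. Total contralateral turns reported; n = 16; Tukey test.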
# [25] = Half life in BALB/c mouse at 10 mg/kg, po administered as single dose; format: ADME, organism-based; set-up: dose 10 mg/kg, route oral; details: in vivo; procedure, shortened: as §2
# Rattus norvegicus [26] = test: Antiparkinsonian activity in Sprague-Dawley rat 6-OHDA lesion model assessed as increase in number of contralateral rotations dosed orally 6 weeks post OHDA-challenge; format: functional, organism-based
# Procedure, shortened: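 Rats receive 6-OHDA 12 μg unilaterally into the medial forebrain bundle. Inclusion required ≥125 contralateral rotations in 1 h after apomorphine 0.05 mg/kg sc. Design is within-subject, with drug 0.1–10.0 mg/kg po in 20% HPβCD after 30 min acclimation. Contralateral 360° turns are counted by a tethered optical sensor for 60 min. Mean ± SEM, n = 16, Tukey test.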
# [27] = Oral bioavailability in cynomolgus monkey at 10 mg/kg administered as single dose; format: ADME, organism-based, Macaca fascicularis; details: in vivo; procedure, shortened: as §2
# Mus musculus [28] = test: Reversal of haloperidol-induced catalepsy in BALB/c mouse assessed as time duration of anticataleptic activity mouse at 10 mg/kg, po; format: functional
# Procedure, shortened: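 Duration study: fasted male Balb/c mice are dosed with haloperidol 1 mg/kg sc, then drug 10 mg/kg po in 0.5% methylcellulose. Bar-test catalepsy time (max 60 s) is measured repeatedly at 30 min and at 1, 2 and 4 h after dosing. n = 8 per group; mean ± SEM; Dunnett test.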
# Chain of Adenosine receptor A2a (P29274 whole entry): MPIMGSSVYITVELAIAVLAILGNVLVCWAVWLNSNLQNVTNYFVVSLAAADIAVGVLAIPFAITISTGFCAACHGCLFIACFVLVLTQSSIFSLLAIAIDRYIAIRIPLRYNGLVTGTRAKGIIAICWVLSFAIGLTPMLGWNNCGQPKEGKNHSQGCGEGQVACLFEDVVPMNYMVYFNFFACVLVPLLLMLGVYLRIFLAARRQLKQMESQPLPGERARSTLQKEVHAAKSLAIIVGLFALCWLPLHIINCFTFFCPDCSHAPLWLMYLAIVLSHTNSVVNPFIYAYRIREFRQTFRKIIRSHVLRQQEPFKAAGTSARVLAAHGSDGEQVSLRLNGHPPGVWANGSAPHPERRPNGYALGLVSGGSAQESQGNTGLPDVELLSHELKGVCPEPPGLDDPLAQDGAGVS
structure (smiles),measurement,setting,value
Nc1nc(-c2ccccc2)c2c(n1)-c1cc(CN3C4CCC3CC4)ccc1C2=O,Ki,Adenosine receptor A2a,3.1 nM
same,Ki,Adenosine receptor A1,223 nM
same,ED50,Mus musculus [1],1 mg/kg
CC1CC[C@@H](C)N1Cc1ccc2c(c1)-c1nc(N)nc(-c3ccccc3)c1C2=O (mixture of isomers),Ki,Adenosine receptor A2a,13.1 nM
same,Ki,Adenosine receptor A1,37.3 nM
same,ED50,Mus musculus [1],3.2 mg/kg
Nc1nc(-c2ccccc2)c2c(n1)-c1cc(CN3CCCC3)ccc1C2=O,Activity,Rattus norvegicus [2],Active
same,Vd,[3],13 L/kg
same,Vd,[4],7 L/kg
same,Vd,[5],7 L/kg
same,ED50,Mus musculus [1],0.2 mg/kg
same,clearance,[6],85 mL/min/kg
same,clearance,[7],56 mL/min/kg
same,clearance,[8],440 mL/min/kg
Nc1nc(-c2ccccc2)c2c(n1)-c1cc(Cc3ccncc3F)ccc1C2=O,Ki,Adenosine receptor A2a,0.7 nM
same,Ki,Adenosine receptor A1,2.5 nM
same,Activity,Mus musculus [9],100%
Nc1nc(-c2ccccc2)c2c(n1)-c1cc(Cc3cnccc3Cl)ccc1C2=O,Ki,Adenosine receptor A2a,0.1 nM
same,Ki,Adenosine receptor A1,0.5 nM
same,Activity,Mus musculus [9],100%
Nc1nc(-c2ccccc2)c2c(n1)-c1cc(OCCN3CCOCC3)ccc1C2=O,Vd,[10],2 L/kg
same,bioavailability,[11],18%
same,Time,Rattus norvegicus [12],4 h
same,minimal effective dose,Mus musculus [13],1 mg/kg
same,half-life,[14],5.5 h
same,half-life,[15],1.2 h
same,Cmax,[16],1650 nM
same,Vd,[3],5 L/kg
same,Cmax,[17],2770 nM
same,Activity,Rattus norvegicus [18],Dose-dependent effect
same,ED50,Rattus norvegicus [18],0.3 mg/kg
same,minimal effective dose,Rattus norvegicus [18],1 mg/kg
same,Activity,Rattus norvegicus [19],Dose-dependent effect
same,minimal effective dose,Rattus norvegicus [19],1 mg/kg
same,Cmax,[20],4160 nM
same,bioavailability,[21],61%
same,Cmax,[22],1080 nM
same,Vd,[5],1 L/kg
same,clearance,[23],7 mL/min/kg
same,minimal effective dose,Rattus norvegicus [24],1 mg/kg
same,ED50,Mus musculus [1],< 0.1 mg/kg
same,minimal effective dose,Mus musculus [1],0.1 mg/kg
same,half-life,[25],1.1 h
same,clearance,[6],19 mL/min/kg
same,Activity,Rattus norvegicus [26],Dose-dependent effect
same,clearance,[8],97 mL/min/kg
same,bioavailability,[27],55%
same,Time,Mus musculus [28],4 h
N#Cc1cncc(Cc2ccc3c(c2)-c2nc(N)nc(-c4ccccc4)c2C3=O)c1,Ki,Adenosine receptor A2a,1.4 nM
same,Ki,Adenosine receptor A1,5.2 nM
same,Activity,Mus musculus [9],100%
same,Time,Mus musculus [28],2 h
Nc1nc(-c2ccccc2)c2c(n1)-c1cc(Cc3cncc(F)c3)ccc1C2=O,Ki,Adenosine receptor A2a,1.3 nM
same,Ki,Adenosine receptor A1,6 nM
same,Activity,Mus musculus [9],100%
Nc1nc(-c2ccccc2)c2c(n1)-c1cc(C(F)(F)c3cccnc3)ccc1C2=O,Ki,Adenosine receptor A2a,1.6 nM
same,Ki,Adenosine receptor A1,29.3 nM
same,Activity,Mus musculus [9],<50%
CN1CCN(C(=O)c2ccc3c(c2)-c2nc(N)nc(-c4ccccc4)c2C3=O)CC1,Vd,[10],4 L/kg
same,bioavailability,[11],45%
same,minimal effective dose,Mus musculus [13],1 mg/kg
same,half-life,[14],4.3 h
same,half-life,[15],3.6 h
same,Cmax,[16],968 nM
same,Vd,[3],11 L/kg
same,Cmax,[17],1460 nM
same,Activity,Rattus norvegicus [18],Dose-dependent effect
same,ED50,Rattus norvegicus [18],0.6 mg/kg
same,minimal effective dose,Rattus norvegicus [18],1 mg/kg
same,Activity,Rattus norvegicus [19],Dose-dependent effect
same,minimal effective dose,Rattus norvegicus [19],1 mg/kg
same,Cmax,[20],459 nM
same,bioavailability,[21],41%
same,Cmax,[22],1700 nM
same,Vd,[5],6 L/kg
same,clearance,[23],15 mL/min/kg
same,minimal effective dose,Rattus norvegicus [24],1 mg/kg
same,ED50,Mus musculus [1],0.4 mg/kg
same,minimal effective dose,Mus musculus [1],1 mg/kg
same,half-life,[25],3.8 h
same,clearance,[6],52 mL/min/kg
same,Activity,Rattus norvegicus [26],Dose-dependent effect
same,clearance,[8],37 mL/min/kg
same,bioavailability,[27],47%
same,Time,Mus musculus [28],4 h
Nc1nc(-c2ccccc2)c2c(n1)-c1cc(C(=O)c3cccnc3)ccc1C2=O,Ki,Adenosine receptor A2a,0.5 nM
same,Ki,Adenosine receptor A1,1.8 nM
same,Activity,Mus musculus [9],<50%
Nc1nc(-c2ccccc2)c2c(n1)-c1cc(Cc3cccnc3)ccc1C2=O,Ki,Adenosine receptor A2a,0.3 nM
same,Ki,Adenosine receptor A1,2.4 nM
same,ED50,Mus musculus [1],< 1 mg/kg
same,Time,Mus musculus [28],4 h
